Experimental data: ChEMBL document CHEMBL3112476, “Inhibition of IκB kinase-β and IκB kinase-α by heterocyclic adamantyl arotinoids” (Bioorg Med Chem, 2014)

Legend:
Jurkat = assay: Induction of apoptosis in human Jurkat cells assessed as activation of DEVDase at 5 uM after 4 hrs by fluorometric assay relative to control; format: functional
Procedure, shortened: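 Jurkat cells (20,000/well, 0.5% FBS RPMI) were treated 4 h with 5 µM compound and lysed 15 min in PIPES pH 7 buffer with NP-40, cytochalasin B and protease inhibitors. An equal volume of 2× caspase buffer containing 100 µM Ac-DEVD-AFC was added. AFC fluorescence (ex 390/em 510 nm) was read every 2 min for 1 h at 37 °C; the linear slope was taken as activity, expressed as fold over DMSO control. Data: 2 experiments, triplicate.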

[1] = Cytotoxicity against human Jurkat T cells assessed as cell viability after 24 hrs by CellTiter-Glo assay; format: functional, cell-based
Procedure, shortened: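 Jurkat cells were seeded the day before treatment in RPMI with 0.5% FBS (10,000 cells/well). They were treated in triplicate across an 8-point dose series starting at 10 µM, with DMSO ≤0.1% as solvent control. ATP was measured by CellTiter-Glo luminescence after 24 h; a time-0 reading separated cytostatic from cytotoxic effects. IC50 was fitted from the curve.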

[2] = target: T1, Inhibitor of nuclear factor kappa-B kinase subunit beta (Homo sapiens, UniProt O14920); assay: Inhibition of recombinant IKKbeta (unknown origin) using ulight-IkappaomegaBalpha as substrate after 1 hr by LANCE ultra TR-FRET assay
T1 sequence (O14920 whole entry): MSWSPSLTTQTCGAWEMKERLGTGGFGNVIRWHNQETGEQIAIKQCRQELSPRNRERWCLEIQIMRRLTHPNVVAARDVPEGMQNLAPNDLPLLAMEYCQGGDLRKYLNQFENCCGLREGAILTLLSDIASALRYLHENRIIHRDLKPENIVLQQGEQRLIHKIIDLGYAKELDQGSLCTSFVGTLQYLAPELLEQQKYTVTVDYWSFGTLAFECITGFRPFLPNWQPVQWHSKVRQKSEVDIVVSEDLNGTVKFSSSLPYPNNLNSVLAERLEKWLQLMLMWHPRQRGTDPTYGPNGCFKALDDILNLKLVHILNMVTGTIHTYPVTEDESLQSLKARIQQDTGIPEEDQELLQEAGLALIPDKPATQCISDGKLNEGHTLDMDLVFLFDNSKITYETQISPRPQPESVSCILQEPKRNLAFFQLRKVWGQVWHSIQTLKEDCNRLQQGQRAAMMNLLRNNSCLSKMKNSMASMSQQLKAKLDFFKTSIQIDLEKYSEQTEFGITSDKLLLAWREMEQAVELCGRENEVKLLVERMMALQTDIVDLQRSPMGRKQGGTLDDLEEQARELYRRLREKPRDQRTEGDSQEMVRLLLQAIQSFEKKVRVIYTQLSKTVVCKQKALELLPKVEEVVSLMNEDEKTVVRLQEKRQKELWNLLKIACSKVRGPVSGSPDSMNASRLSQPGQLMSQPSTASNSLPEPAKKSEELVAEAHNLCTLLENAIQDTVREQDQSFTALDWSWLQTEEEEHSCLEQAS

[3] = target: T2, Inhibitor of nuclear factor kappa-B kinase subunit alpha (Homo sapiens) (UniProt O15111); assay: Inhibition of recombinant IKKalpha (unknown origin) using ulight-IkappaomegaBalpha as substrate at 20 uM after 2 hrs by LANCE ultra TR-FRET assay relative to control
T2 sequence (whole entry): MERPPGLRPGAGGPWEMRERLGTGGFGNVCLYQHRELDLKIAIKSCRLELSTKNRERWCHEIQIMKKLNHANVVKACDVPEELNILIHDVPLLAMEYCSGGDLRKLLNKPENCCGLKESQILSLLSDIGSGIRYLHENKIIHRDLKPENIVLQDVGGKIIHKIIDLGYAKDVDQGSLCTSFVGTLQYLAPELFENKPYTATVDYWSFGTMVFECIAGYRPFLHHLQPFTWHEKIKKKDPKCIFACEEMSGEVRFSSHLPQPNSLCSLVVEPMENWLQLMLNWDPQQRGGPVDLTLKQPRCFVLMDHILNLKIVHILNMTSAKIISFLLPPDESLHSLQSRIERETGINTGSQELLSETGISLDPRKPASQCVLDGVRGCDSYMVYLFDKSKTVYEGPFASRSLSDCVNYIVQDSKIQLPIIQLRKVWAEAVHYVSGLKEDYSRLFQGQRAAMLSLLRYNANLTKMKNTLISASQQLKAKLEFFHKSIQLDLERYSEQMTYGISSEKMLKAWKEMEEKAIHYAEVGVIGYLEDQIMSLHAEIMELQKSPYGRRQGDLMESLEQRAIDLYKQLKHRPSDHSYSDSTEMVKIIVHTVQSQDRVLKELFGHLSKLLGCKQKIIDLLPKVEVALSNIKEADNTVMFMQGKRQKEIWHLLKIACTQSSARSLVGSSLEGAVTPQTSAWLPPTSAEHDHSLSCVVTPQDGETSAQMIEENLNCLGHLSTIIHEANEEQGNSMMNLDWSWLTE
Procedure, shortened: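 Recombinant IKKα (4 nM), IKKβ (1 nM) or IKKε (2 nM) in 50 mM Hepes pH 7.4, 10 mM MgCl2, 1 mM EGTA, 2 mM DTT, 0.01% Tween-20. Substrate was 50 nM ULight-IκBα (IKKα/β) or ULight-rpS6 (IKKε); ATP was 1.25 µM (α/β) or 5 µM (ε). Compound was tested at 20 µM. Incubation was 1 h (IKKβ) or 2 h (IKKα/ε) at room temperature, stopped with 20 mM EDTA plus 2 nM Eu-anti-phospho antibody, then TR-FRET 665/615 nm. Results are percent inhibition versus solvent; 3–4 experiments, triplicate.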

## Cc1cc(O)c(C23CC4CC(CC(C4)C2)C3)cc1-c1ncc(-c2ccc(C(=O)O)cc2)s1
Jurkat
  fold change (FC): 12.1
[1]
  IC50: 4.4 µM
[2]
  IC50: 4.78 µM
[3]
  inhibition: 87.9%

## COCCOCOc1cc(C)c(-c2ccc(/C=C/C(=O)O)cc2Cl)cc1C12CC3CC(CC(C3)C1)C2
Jurkat
  fold change (FC): 1.3
[3]
  inhibition: 13.5%

## Cc1cc(O)c(C23CC4CC(CC(C4)C2)C3)cc1-c1ccc(CC(=O)O)cc1Cl
Jurkat
  fold change (FC): 1.8
[1]
  IC50: 3.98 µM
[3]
  inhibition: 26.9%

## COCCOCOc1cc(C)c(-c2ncc(/C=C/C(=O)O)nc2OC)cc1C12CC3CC(CC(C3)C1)C2
Jurkat
  fold change (FC): 0.3
[3]
  inhibition: 45.7%

## COCCOCOc1cc(C)c(-c2ncc(/C=C/C(=O)O)s2)cc1C12CC3CC(CC(C3)C1)C2
Jurkat
  fold change (FC): 1.6
[3]
  inhibition: 29.2%

## COCCOCOc1ccc(-c2ncc(/C=C/C(=O)O)nc2OC)cc1C12CC3CC(CC(C3)C1)C2
Jurkat
  fold change (FC): 0.2
[3]
  inhibition: 4.2%

## COCCOCOc1cc(C)c(-c2ncc(-c3ccc(C(=O)O)cc3)s2)cc1C12CC3CC(CC(C3)C1)C2
Jurkat
  fold change (FC): 4.9
[1]
  IC50: 5.71 µM
[2]
  IC50: 4.43 µM
[3]
  inhibition: 73.3%

## Cc1cc(O)c(C23CC4CC(CC(C4)C2)C3)cc1-c1ccc2cc(C(=O)O)ccc2c1Cl
Jurkat
  fold change (FC): 55.8
[1]
  IC50: 2.19 µM
[2]
  IC50: 4.75 µM
[3]
  inhibition: 87.3%

## Cc1cc(O)c(C23CC4CC(CC(C4)C2)C3)cc1-c1ccc(/C=C/C(=O)O)cc1Cl
Jurkat
  fold change (FC): 0.8
[1]
  IC50: 4.04 µM
[3]
  inhibition: 23.7%

## COCCOCOc1cc(C)c(-c2ccc(CC(=O)O)cc2Cl)cc1C12CC3CC(CC(C3)C1)C2
Jurkat
  fold change (FC): 2.6
[3]
  inhibition: 42.3%

## COc1nc(/C=C/C(=O)O)cnc1-c1ccc(O)c(C23CC4CC(CC(C4)C2)C3)c1
Jurkat
  fold change (FC): 3.1
[1]
  IC50: 5.01 µM
[3]
  inhibition: 17.9%

## COCCOCOc1ccc(-c2ncc(-c3ccc(C(=O)O)cc3)nc2OC)cc1C12CC3CC(CC(C3)C1)C2
Jurkat
  fold change (FC): 2.5
[3]
  inhibition: 23.8%

## O=C(O)c1ccc(-c2cnc(-c3ccc(O)c(C45CC6CC(CC(C6)C4)C5)c3)s2)cc1
Jurkat
  fold change (FC): 81.4
[1]
  IC50: 2.24 µM
[2]
  IC50: 3.37 µM
[3]
  inhibition: 85.3%

## COCCOCOc1cc(C)c(-c2ccc3cc(C(=O)O)ccc3c2Cl)cc1C12CC3CC(CC(C3)C1)C2
Jurkat
  fold change (FC): 12.4
[1]
  IC50: 5.62 µM
[2]
  IC50: 7.06 µM
[3]
  inhibition: 33.9%

## COCCOCOc1ccc(-c2ncc(/C=C/C(=O)O)s2)cc1C12CC3CC(CC(C3)C1)C2
Jurkat
  fold change (FC): 0.6
[3]
  inhibition: 4.5%

## COCCOCOc1ccc(-c2ncc(-c3ccc(C(=O)O)cc3)s2)cc1C12CC3CC(CC(C3)C1)C2
Jurkat
  fold change (FC): 9.8
[2]
  IC50: 5.16 µM
[3]
  inhibition: 82.9%

## CC(=O)NCCCOc1cc(/C=C/C(=O)O)ccc1-c1cc(C23CC4CC(CC(C4)C2)C3)c(O)cc1C
Jurkat
  fold change (FC): 6.3
[1]
  IC50: 2.61 µM
[3]
  inhibition: 2.3%

## O=C(O)/C=C/c1cnc(-c2ccc(O)c(C34CC5CC(CC(C5)C3)C4)c2)s1
Jurkat
  fold change (FC): 0.6
[3]
  inhibition: 32.8%

## COc1nc(-c2ccc(C(=O)O)cc2)cnc1-c1ccc(O)c(C23CC4CC(CC(C4)C2)C3)c1
Jurkat
  fold change (FC): 42.6
[1]
  IC50: 3.13 µM
[2]
  IC50: 7.81 µM
[3]
  inhibition: 78.5%

## COc1nc(/C=C/C(=O)O)cnc1-c1cc(C23CC4CC(CC(C4)C2)C3)c(O)cc1C
Jurkat
  fold change (FC): 2.6
[1]
  IC50: 5.38 µM
[3]
  inhibition: 50.1%

## Cc1cc(O)c(C23CC4CC(CC(C4)C2)C3)cc1-c1ncc(/C=C/C(=O)O)s1
Jurkat
  fold change (FC): 1.5
[3]
  inhibition: 46.6%
